# An excerpt weighted towards active compounds, which were near 6% of everything screened.
# Jurkat tox 60K: cytotoxicity toward Jurkat cells | AID 463 | inhibition, % at 4 µM | 56,000 compounds, 1.2% hits | Jurkat E6.1 viability, ATP luminescence, 48 h;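 active means inhibition above the mean inhibition of all tested compounds plus 3 SD, cut at about 28% in these data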
# PTK2B oligo ant: antagonists of human Pyk2 oligomerization; 99,000 compounds, 0.83% hits; z-score (the deposit names both 25 µM and 10 µM); AID 1347419; Q293 cells, Pyk2 FERM NanoBiT luminescence; stronger effect = lower value;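 active means Z-score of -3 or lower, scaled per plate to the spread of control and sample wells; inactive means z-score above -3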;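 further: negative z-score means lost luminescence so less FERM oligomerization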
# Target sequence (Q14289 whole entry, looked up): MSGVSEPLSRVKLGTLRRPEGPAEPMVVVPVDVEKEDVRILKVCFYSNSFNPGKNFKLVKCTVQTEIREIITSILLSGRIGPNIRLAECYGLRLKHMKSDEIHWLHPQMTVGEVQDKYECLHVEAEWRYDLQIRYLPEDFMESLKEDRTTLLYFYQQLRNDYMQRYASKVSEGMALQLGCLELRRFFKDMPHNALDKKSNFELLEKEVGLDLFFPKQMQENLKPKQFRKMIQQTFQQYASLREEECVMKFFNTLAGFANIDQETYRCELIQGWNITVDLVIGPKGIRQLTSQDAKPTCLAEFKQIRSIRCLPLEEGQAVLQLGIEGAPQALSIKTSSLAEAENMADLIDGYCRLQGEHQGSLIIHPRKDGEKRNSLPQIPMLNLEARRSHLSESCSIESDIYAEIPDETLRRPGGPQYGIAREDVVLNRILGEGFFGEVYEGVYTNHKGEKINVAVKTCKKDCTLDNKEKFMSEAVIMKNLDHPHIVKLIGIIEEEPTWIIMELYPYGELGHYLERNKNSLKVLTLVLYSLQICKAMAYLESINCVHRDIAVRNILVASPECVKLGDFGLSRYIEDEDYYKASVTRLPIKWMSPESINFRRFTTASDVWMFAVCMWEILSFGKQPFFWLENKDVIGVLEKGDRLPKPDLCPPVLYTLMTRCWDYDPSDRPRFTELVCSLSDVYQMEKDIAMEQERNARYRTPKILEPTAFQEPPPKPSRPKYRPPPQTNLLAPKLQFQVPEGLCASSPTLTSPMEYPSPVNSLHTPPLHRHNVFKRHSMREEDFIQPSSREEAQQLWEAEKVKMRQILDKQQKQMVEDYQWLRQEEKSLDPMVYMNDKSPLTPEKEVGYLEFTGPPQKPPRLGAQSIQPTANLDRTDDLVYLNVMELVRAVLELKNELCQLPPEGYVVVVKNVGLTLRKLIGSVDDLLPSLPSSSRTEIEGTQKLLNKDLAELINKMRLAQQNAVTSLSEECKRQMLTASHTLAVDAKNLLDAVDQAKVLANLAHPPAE
# H69AR inhibit: blocks growth of human H69AR lung tumor cells; H69AR lung tumor viability, ATP luminescence, 72 h; stronger effect = lower value; viability, % at 10 µM; 85,000 compounds, 6% hits; AID 598;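 active means viability at or below 40%; inactive means viability above 40%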;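 further: multidrug resistant small cell line overexpressing MRP-1 efflux transporter; 100% = mean luminescence of untreated control wells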
# F-actin modifier: alters cytoskeleton assembly in HUVEC cells; HUVEC TNFa F-actin phalloidin imaging, high content; inhibition, % at 2 µM; 91,000 compounds, 0.18% hits;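 active means inhibition above the batch mean plus 3 SD and confirmed as a hit by visual image inspection, cut at about 30% in these data, passing the limit was not always enough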
# Fibroblast inh: blocks proliferation of human lung fibroblasts | AID 719 | LL 47 human lung fibroblast viability, ATP luminescence; stronger effect = lower value | 85,000 compounds, 1.1% hits | viability, % at 10 µM;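 active means viability at or below 50% in the single dose screen; inactive means viability above 50%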;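 further: compound exposure lasted 72 h before the ATP readout; 100% = median luminescence of untreated cell-only wells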
#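 Material: human LL 47 lung fibroblast cells; quantity: 1,150 cells/well; medium: IMEM plus 15% FBS; doses: 0.1% DMSO in all compound wells; timing: overnight attachment after seeding, then 72 h compound exposure at 37 °C; detection: CellTiter-Glo luminescence; measure: % viability of median cell-only signal; controls: cell-only wells, no compound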
# HUVEC inhibit: inhibitors of human endothelial cell proliferation; HUVEC proliferation, CellTiter-Glo luminescence, 72 h; stronger effect = lower value; 86,000 compounds, 1.1% hits; viability, % at 10 µM (by protocol);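 active means viability at or below 30%; inactive means viability above 30%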;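 further: 100% = median luminescence of DMSO-only cell control wells on each plate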
# Starred values were filed as active, the others as inactive; . = no result shown.
SMILES,Jurkat tox 60K,PTK2B oligo ant,H69AR inhibit,F-actin modifier,Fibroblast inh,HUVEC inhibit
COc1cccc2[nH]c3c(N4CCN(Cc5ccc6c(c5)OCO6)CC4)ncnc3c12,4,.,40*,12,97,61
CCOC(=O)N1CCN(C(=O)c2ccc3c(=O)n(Cc4ccccc4OC)c(=S)[nH]c3c2)CC1,.,0.29,34*,-17,89,89
O=C(Nc1cccc(Cl)c1)C1CCCN(S(=O)(=O)c2ccc(F)cc2)C1 (centres undefined),.,-0.24,29*,11,95,75
Cc1ccc(C(=O)Nc2ncnc3sc4c(c23)CCCCC4)cc1,.,-1.4,31*,.,84,78
CCCCCC(=O)N1CC2(CC)CN(C(=O)CCCCC)CC(CC)(C1)C2=O,.,.,90,.,92,101
CCN(CC)S(=O)(=O)c1cc(C(=O)NC2=NCCS2)ccc1Cl,.,-0.67,54,-6,94,89
COc1ccc(C(c2nnnn2Cc2ccccc2)N2CCN(C(=O)c3ccco3)CC2)cc1OC (centres undefined),1,-0.56,99,-3,101,94
N/C(Cc1ccc(Cl)cc1)=N\OC(=O)c1ccc2ccccc2c1,.,0.37,3.2*,-27,83,5.6*
CC(C)c1ccc(-c2nc(N3CCCCCC3)nc3n[nH]c(N)c23)cc1,.,-4.3*,41,.,81,73
O=S(=O)(NCCSCc1c(Cl)cccc1Cl)c1ccc2c(c1)OCCO2,.,-4.3*,.,-6,.,.
CN(C)c1nc(C(N)=O)nc(N2CCOCC2)n1,.,0.3,92,-15,99,104
Cc1cc(C)c(C(=O)CSC2=NC(N)=C(C#N)C3(CCCCC3)C2C(N)=O)cc1C (centres undefined),.,-0.04,12*,-11,101,90
Cc1ccc(-n2nc3c(c2NC(=O)c2ccc(S(=O)(=O)N4CCOCC4)cc2)CSC3)c(C)c1,4,-0.3,73,-2,95,94
CCN1CCN(Cc2nc3c(c(=O)[nH]c(=O)n3C)n2Cc2ccccc2Cl)CC1,1,.,77,2,91,93
COc1ccc(C(=O)N2CCN(c3cccc(Cl)c3)CC2)c(OC)c1,56*,0.99,15*,.,91,57
Cc1cc(Nc2ccccc2)nc(-c2ccccc2O)n1,3,-1.4,.,-10,.,.
CCOC(=O)COc1cccc2c(=O)n(CC(=O)NCc3ccc4c(c3)OCO4)ccc12,51*,.,26*,-11,63,56
CC(=O)Nc1cccc(C(=O)NC(C)c2ccc(S(N)(=O)=O)cc2)c1 (centres undefined),.,1.5,83,0,93,83
CCc1nnc(NC(=O)CSc2nnc(-c3cc4ccccc4cc3O)n2CC)s1,5,-3*,93,.,99,103
Nc1nc(-c2ccc3ccccc3c2)c(C2(O)C(=O)Nc3c(Br)cc(F)cc32)s1 (centres undefined),.,0.4,.,2,.,.
Cc1occc1-c1nnc(SCC(=O)Nc2nc3ccccc3s2)o1,.,1.3,84,-13,96,93
O=c1c(Cl)c(NCCCO)cnn1-c1nc2ccccc2[nH]1,.,2.5,0.6*,-22,26*,63
Cc1cc(NC(=O)COC(=O)c2ccc(S(=O)(=O)N3CCCc4ccccc43)cc2)no1,64*,0.19,23*,7,75,68
CCN(CC)S(=O)(=O)c1ccc(-c2nnc(SCc3nnc(-c4ccccc4)o3)o2)cc1,1,0.59,20*,-5,69,53
CN1/C(=C\C=Nc2ccccc2)C(C)(C)c2ccccc21,.,-0.1,.,10,.,.
SMILES,Jurkat tox 60K,PTK2B oligo ant,H69AR inhibit,F-actin modifier,Fibroblast inh,HUVEC inhibit
CCOC(=O)C1=C(CSc2nc3c(cc2C#N)CN(C)CC3)OC(N)=C(C#N)C1c1ccc(Cl)cc1 (centres undefined),.,-0.12,36*,-14,103,88
COc1ccccc1Nc1nc(N)nc(CN2CCC(Cc3ccccc3)CC2)n1,-1,0.41,40*,10,92,72
Cc1cc(-c2nn3c(C)nnc3s2)ccc1NC(=O)C(C)(C)C,2,0.1,92,3,98,95
Cc1ccc(C(=O)c2cn[nH]c2-c2ccccc2O)cc1,.,-1.1,94,.,104,105
O=C(O)CCC(=O)c1ccc2c(c1)OCCO2,0,.,103,.,95,97
COCCCNc1c2c3c(cccc3[nH]c1=O)C(=O)c1ccccc1-2,.,.,18*,8,64,46
C=CCn1c(SCC(=O)Nc2c(C)cccc2C)nnc1-c1cnccn1,-11,0.93,92,30,91,102
Cc1ccc(-c2cc(-c3ccc(F)cc3)nc(N)c2C#N)o1,5,-0.5,14*,45,93,68

# Screens: PubChem BioAssay, several laboratories
